{"data": "Published values of several laboratories", "species": "human", "note": "Lines come from different studies, so protocols differ."}
{"Compound": "c1cnc2ccc(Nc3nc(NC4CC4)c4nc[nH]c4n3)cc2c1", "test system": "plasma", "conditions": "oral, 400 mg/m², patients", "measurement": "CL/F", "value": "115 L/h"}
{"Compound": "Cn1cc(-c2cnc3cnn(S(=O)(=O)c4cnc5ccc(-c6cnn(C)c6)cn45)c3c2)cn1", "test system": "plasma", "conditions": "oral, 300 mg, single dose, fasted, healthy volunteers", "measurement": "CL/F", "value": "12.8 L/h"}
{"Compound": "CCNCCCNC/C=C\\CNCCCNCC", "test system": "plasma", "conditions": "intravenous, 50 mg, patients, infusion", "measurement": "clearance", "value": "10500 mL/min"}
{"Compound": "OC[C@H]1O[C@@H](c2ccc(Cl)c(Cc3ccc(O[C@H]4CCOC4)cc3)c2)[C@H](O)[C@@H](O)[C@@H]1O", "test system": "urine", "conditions": "oral, 25 mg, single dose", "measurement": "renal clearance", "value": "21.1 mL/min"}
{"Compound": "Cc1ccc(C(=O)N(CCCN)[C@@H](c2oc3cc(Cl)ccc3c(=O)c2Cc2ccccc2)C(C)C)cc1", "test system": "plasma", "conditions": "intravenous, 5 mg/m², single dose, patients, infusion", "measurement": "clearance", "value": "20.5 mL/min"}
{"Compound": "COc1cc(C(=O)NC2CCN(C)CC2)c(F)cc1Nc1ncc(C(F)(F)F)c(Oc2cccc3c2C(=O)N(C)C3)n1", "test system": "plasma", "conditions": "oral, 300 mg, multiple doses, once daily, patients", "measurement": "CL/F", "value": "6.42 L/h"}
{"Compound": "CCOc1ccc(Cc2cc([C@@H]3O[C@H](CO)[C@@H](O)[C@H](O)[C@H]3O)ccc2Cl)cc1", "test system": "plasma", "conditions": "oral, multiple doses, steady state", "measurement": "CL/F", "value": "21.1 L/h"}
{"Compound": "CS(=O)(=O)CCC#N", "test system": "plasma", "conditions": "oral, 300 mg, single dose, fasted", "measurement": "CL/F", "value": "0.217 mL/min/kg"}
